Source: ChEMBL document CHEMBL1150371, “Design and synthesis of benzenesulfonanilides active against methicillin-resistant Staphylococcus aureus and vancomycin-resistant Enterococcus” (Bioorg Med Chem, 2008)
In brackets after ≈: the same amount, converted by molar mass. Activity calls are given as the source filed them. The rule behind the calls is not given here.

Legend:
Staphylococcus aureus [1] = assay: Antimicrobial activity against methicillin-resistant Staphylococcus aureus at […] by disk diffusion method; assay type: functional
In short: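 Overnight nutrient-broth culture (35 °C, 12–18 h) of MRSA OM584 spread on Mueller-Hinton agar; 8-mm paper discs given 10 µL of 20 mM compound in DMSO; plates incubated at 37 °C about 20 h; inhibition zones measured and scored: −, ± (0–1 mm), +1 (1–15 mm), +2 (15–20 mm), +3 (>20 mm).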

Enterococcus faecium = assay: Antimicrobial activity against vancomycin-resistant Enterococcus faecium FN-1 by microdilution susceptibility test; assay type: functional
In short: (§1)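 Broth microdilution MIC per Japan Society of Chemotherapy standard method. Cultures grown in sensitivity test broth at 37 °C to OD620 0.1, inoculum ≈10^5 CFU/mL. Twofold dilutions from DMSO stock, 500 to 0.2 µg/mL; 20 h, 37 °C, humid. MIC = lowest concentration clearly inhibiting growth by visual inspection; vancomycin standard; media, DMSO and water controls; at least duplicate.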

Staphylococcus aureus [2] = assay: Antimicrobial activity against methicillin-resistant Staphylococcus aureus OM584 by microdilution method; assay type: functional; in short: as §1
Mus musculus = assay: Acute toxicity in mouse at 100 mg/kg, ip upto 14 days; assay type: organism-based; design: dose 100 mg/kg, route intraperitoneal; conditions: in vivo, 336 h
In short: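 Male mice (15–30 g), water only for 12 h beforehand; compound in 0.5% CMC given ip at doses up to 100 mg kg-1, n = 5/group; toxic symptoms observed up to 14 days.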

SMILES | Activity (Staphylococcus aureus [1]) | MIC (Enterococcus faecium) [µg/mL] | MIC (Staphylococcus aureus [2]) [µg/mL] | also measured
CS(=O)(=O)Nc1ccc(S(=O)(=O)Nc2cc(C(F)(F)F)cc(C(F)(F)F)c2)cc1 |  |  |  | inhibition zone (IZ) (Staphylococcus aureus [1]): 0 mm
COc1ccc(NS(=O)(=O)c2ccc([N+](=O)[O-])cc2)cc1 | inactive |  |  | 
Cc1ccc(S(=O)(=O)Nc2cc(Cl)cc(Cl)c2)cc1 |  | 62.5 (≈ 198 µM) | 125 (≈ 395 µM) | 
Cc1ccccc1NS(=O)(=O)c1ccc(N)cc1 | inactive |  |  | 
Cc1cccc(NS(=O)(=O)c2ccc([N+](=O)[O-])cc2)c1 |  |  |  | inhibition zone (IZ) (Staphylococcus aureus [1]): 1 mm
O=S(=O)(Nc1cc(C(F)(F)F)cc(C(F)(F)F)c1)c1ccc(Cl)cc1 |  | 7.8 (≈ 19.3 µM) | 7.8 (≈ 19.3 µM) | inhibition zone (IZ) (Staphylococcus aureus [1]): 15 mm
CS(=O)(=O)Nc1ccc(S(=O)(=O)Nc2ccc(Cl)cc2)cc1 |  |  |  | inhibition zone (IZ) (Staphylococcus aureus [1]): 0 mm
CS(=O)(=O)Nc1ccc(S(=O)(=O)Nc2ccccc2)cc1 | inactive |  |  | 
CS(=O)(=O)Nc1ccc(S(=O)(=O)Nc2ccc(C(F)(F)F)cc2)cc1 | inactive |  |  | 
O=[N+]([O-])c1ccc(S(=O)(=O)Nc2cc(C(F)(F)F)cc(C(F)(F)F)c2)cc1 |  | 3.9 (≈ 9.41 µM) | 31.3 (≈ 75.6 µM) | inhibition zone (IZ) (Staphylococcus aureus [1]): >20 mm
O=S(=O)(Nc1ccc(Cl)cc1)c1cc(C(F)(F)F)cc(C(F)(F)F)c1 |  | 62.5 (≈ 155 µM) | 31.3 (≈ 77.5 µM) | 
O=S(=O)(Nc1cc(Cl)c(O)c(Cl)c1)c1cc(Cl)cc(Cl)c1 |  | 31.3 (≈ 80.9 µM) | 31.3 (≈ 80.9 µM) | 
O=S(=O)(Nc1cc(C(F)(F)F)cc(C(F)(F)F)c1)c1ccc(C(F)(F)F)cc1 |  | 7.8 (≈ 17.8 µM) | 15.6 (≈ 35.7 µM) | inhibition zone (IZ) (Staphylococcus aureus [1]): >20 mm
Cc1ccccc1NS(=O)(=O)c1ccc(NS(C)(=O)=O)cc1 | inactive |  |  | 
Cc1cccc(NS(=O)(=O)c2ccc(NS(C)(=O)=O)cc2)c1 | inactive |  |  | 
O=S(=O)(Nc1c(Cl)cccc1Cl)c1cc(C(F)(F)F)cc(C(F)(F)F)c1 |  | > 250 | > 250 | 
Cc1ccc(NS(=O)(=O)c2ccc(N)cc2)cc1 | inactive |  |  | 
COc1ccc(S(=O)(=O)Nc2cc(C(F)(F)F)cc(C(F)(F)F)c2)cc1 |  | 62.5 (≈ 157 µM) | 62.5 (≈ 157 µM) | inhibition zone (IZ) (Staphylococcus aureus [1]): 1 mm
COc1ccc(NS(=O)(=O)c2ccc(C(=O)O)cc2)cc1 | inactive |  |  | 
O=[N+]([O-])c1ccc(S(=O)(=O)Nc2cc(Cl)cc(Cl)c2)cc1 |  | 62.5 (≈ 180 µM) | > 250 | 
O=S(=O)(Nc1ccc(C(F)(F)F)cn1)c1cc(Cl)cc(Cl)c1 |  | > 250 | > 250 | 
O=S(=O)(Nc1ccc(C(F)(F)F)cc1)c1cc(C(F)(F)F)cc(C(F)(F)F)c1 |  | 3.9 (≈ 8.92 µM) | 7.8 (≈ 17.8 µM) | 
Cl.O=[N+]([O-])c1ccc(S(=O)(=O)Nc2cc(C(F)(F)F)cc(C(F)(F)F)c2)cc1 |  |  |  | inhibition zone (IZ) (Staphylococcus aureus [1]): >20 mm
Cc1ccccc1NS(=O)(=O)c1ccc(C(=O)O)cc1 | inactive |  |  | 
O=C(O)c1ccc(S(=O)(=O)Nc2ccc(I)cc2)cc1 | inactive |  |  | 
O=S(=O)(Nc1cccc(C(F)(F)F)c1)c1cc(Cl)cc(Cl)c1 |  | 62.5 (≈ 169 µM) | 125 (≈ 338 µM) | 

SMILES | Activity (Staphylococcus aureus [1]) | MIC (Enterococcus faecium) [µg/mL] | MIC (Staphylococcus aureus [2]) [µg/mL] | also measured
Cl.Nc1ccc(S(=O)(=O)Nc2cc(C(F)(F)F)cc(C(F)(F)F)c2)cc1 |  |  |  | inhibition zone (IZ) (Staphylococcus aureus [1]): 1 mm
O=S(=O)(Nc1c(F)cccc1F)c1cc(C(F)(F)F)cc(C(F)(F)F)c1 |  | > 250 | > 250 | 
O=S(=O)(Nc1ccc(Cl)cc1)c1cc(Cl)cc(Cl)c1 |  | 125 (≈ 371 µM) | > 250 | 
O=[N+]([O-])c1ccc(NS(=O)(=O)c2cc(Cl)cc(Cl)c2)cc1 |  | 15.6 (≈ 44.9 µM) | 7.8 (≈ 22.5 µM) | 
O=S(=O)(Nc1cc(Cl)c(O)c(Cl)c1)c1cc(C(F)(F)F)cc(C(F)(F)F)c1 |  | 62.5 (≈ 138 µM) | 125 (≈ 275 µM) | 
Nc1ccc(S(=O)(=O)Nc2ccc(Cl)cc2)cc1 | inactive |  |  | 
Cc1ccc(NS(=O)(=O)c2ccc(NS(C)(=O)=O)cc2)cc1 | inactive |  |  | 
CN(c1cc(Cl)cc(Cl)c1)S(=O)(=O)c1cc(C(F)(F)F)cc(C(F)(F)F)c1 |  | > 250 | > 250 | 
Nc1ccc(S(=O)(=O)Nc2ccc(C(F)(F)F)cc2)cc1 | inactive |  |  | 
CN(c1cc(C(F)(F)F)cc(C(F)(F)F)c1)S(=O)(=O)c1cc(Cl)cc(Cl)c1 |  | > 250 | > 250 | 
Cc1ccc(NS(=O)(=O)c2ccc(C(=O)O)cc2)cc1 | inactive |  |  | 
O=S(=O)(Nc1cc(F)cc(F)c1)c1cc(C(F)(F)F)cc(C(F)(F)F)c1 |  | 7.8 (≈ 19.2 µM) | 2 (≈ 4.94 µM) | Activity (Mus musculus): Non-toxic
Nc1ccc(S(=O)(=O)Nc2cc(C(F)(F)F)cc(C(F)(F)F)c2)cc1 |  | 62.5 (≈ 163 µM) | 125 (≈ 325 µM) | inhibition zone (IZ) (Staphylococcus aureus [1]): 1 mm
Cc1cc(C)cc(NS(=O)(=O)c2ccc([N+](=O)[O-])cc2)c1 | inactive |  |  | 
Cc1ccc(NS(=O)(=O)c2cc(C(F)(F)F)cc(C(F)(F)F)c2)cc1 |  | > 250 | > 250 | 
Cc1ccc(S(=O)(=O)Nc2cc(C(F)(F)F)cc(C(F)(F)F)c2)cc1 | inactive | 62.5 (≈ 163 µM) | 62.5 (≈ 163 µM) | 
O=S(=O)(Nc1cc(Cl)cc(Cl)c1)c1ccc(C(F)(F)F)cc1 |  | 7.8 (≈ 21.1 µM) | 15.6 (≈ 42.1 µM) | 
COc1ccc(NS(=O)(=O)c2cc(C(F)(F)F)cc(C(F)(F)F)c2)cc1 |  | 125 (≈ 313 µM) | > 250 | 
O=S(=O)(Nc1cccc(F)c1F)c1cc(C(F)(F)F)cc(C(F)(F)F)c1 |  | 62.5 (≈ 154 µM) | 15.6 (≈ 38.5 µM) | 
O=S(=O)(Nc1cc(C(F)(F)F)cc(C(F)(F)F)c1)c1ccc(F)cc1 |  | 62.5 (≈ 161 µM) | 15.6 (≈ 40.3 µM) | 
Nc1ccc(S(=O)(=O)Nc2cc(Cl)cc(Cl)c2)cc1 |  | 31.3 (≈ 98.7 µM) | 250 (≈ 788 µM) | 
Cc1ccc(NS(=O)(=O)c2ccc([N+](=O)[O-])cc2)cc1 | inactive |  |  | 
O=[N+]([O-])c1ccc(S(=O)(=O)Nc2ccccc2)cc1 | inactive |  |  | 
Cc1cc(C)cc(NS(=O)(=O)c2ccc(N)cc2)c1 | inactive |  |  | 
O=[N+]([O-])c1ccc(S(=O)(=O)Nc2ccc(C(F)(F)F)cc2)cc1 | inactive |  |  | 
O=S(=O)(Nc1ccc(C(F)(F)F)cc1)c1cc(Cl)cc(Cl)c1 |  | 31.3 (≈ 84.6 µM) | 31.3 (≈ 84.6 µM) | 

SMILES | Activity (Staphylococcus aureus [1]) | MIC (Enterococcus faecium) [µg/mL] | MIC (Staphylococcus aureus [2]) [µg/mL] | also measured
COc1ccc(NS(=O)(=O)c2cc(Cl)cc(Cl)c2)cc1 |  | 125 (≈ 376 µM) | 125 (≈ 376 µM) | 
Cc1cc(C)cc(NS(=O)(=O)c2ccc(C(=O)O)cc2)c1 | inactive |  |  | 
O=S(=O)(Nc1cc(F)cc(F)c1)c1cc(Cl)cc(Cl)c1 |  | 7.8 (≈ 23.1 µM) | 31.3 (≈ 92.6 µM) | 
Nc1ccc(NS(=O)(=O)c2cc(Cl)cc(Cl)c2)cc1 |  | > 250 | > 250 | 
O=S(=O)(Nc1cc(Cl)nc(Cl)c1)c1cc(C(F)(F)F)cc(C(F)(F)F)c1 |  | 7.8 (≈ 17.8 µM) | 15.6 (≈ 35.5 µM) | 
Cc1cccc(NS(=O)(=O)c2ccc(N)cc2)c1 | inactive |  |  | 
O=S(=O)(Nc1cc(Cl)cc(Cl)c1)c1ccc(Cl)cc1 |  | 62.5 (≈ 186 µM) | 31.3 (≈ 93 µM) | 
O=S(=O)(Nc1ccc(Cl)cc1Cl)c1cc(C(F)(F)F)cc(C(F)(F)F)c1 |  | > 250 | > 250 | 
CN[C@H](CC(C)C)C(=O)N[C@H]1C(=O)N[C@@H](CC(N)=O)C(=O)N[C@H]2C(=O)N[C@H]3C(=O)N[C@H](C(=O)N[C@H](C(=O)O)c4cc(O)cc(O)c4-c4cc3ccc4O)[C@H](O)c3ccc(c(Cl)c3)Oc3cc2cc(c3O[C@@H]2O[C@H](CO)[C@@H](O)[C@H](O)[C@H]2O[C@H]2C[C@](C)(N)[C@H](O)[C@H](C)O2)Oc2ccc(cc2Cl)[C@H]1O [VANCOMYCIN] |  | 125 (≈ 86.3 µM) |  | 
O=S(=O)(Nc1cc(Cl)nc(Cl)c1)c1cc(Cl)cc(Cl)c1 |  | 7.8 (≈ 21 µM) | 15.6 (≈ 41.9 µM) | 
O=S(=O)(Nc1ccc(F)c(F)c1)c1cc(C(F)(F)F)cc(C(F)(F)F)c1 |  | 7.8 (≈ 19.2 µM) | 3.9 (≈ 9.62 µM) | 
O=S(=O)(Nc1cc(Cl)cc(Cl)c1)c1cc(C(F)(F)F)cc(C(F)(F)F)c1 |  | 1 (≈ 2.28 µM) | 0.5 (≈ 1.14 µM) | Activity (Mus musculus): Non-toxic
COc1ccc(NS(=O)(=O)c2ccc(NS(C)(=O)=O)cc2)cc1 | inactive |  |  | 
Cc1ccc(NS(=O)(=O)c2cc(Cl)cc(Cl)c2)cc1 |  | 62.5 (≈ 198 µM) | > 250 | 
COc1ccc(S(=O)(=O)Nc2cc(Cl)cc(Cl)c2)cc1 |  | 125 (≈ 376 µM) | 250 (≈ 753 µM) | 
O=S(=O)(Nc1ccc(F)cc1F)c1cc(C(F)(F)F)cc(C(F)(F)F)c1 |  | > 250 | > 250 | 
O=[N+]([O-])c1ccc(NS(=O)(=O)c2cc(C(F)(F)F)cc(C(F)(F)F)c2)cc1 |  | 7.8 (≈ 18.8 µM) | 7.8 (≈ 18.8 µM) | 
O=S(=O)(Nc1cc(C(F)(F)F)cc(C(F)(F)F)c1)c1cccc(Cl)c1 |  | 15.6 (≈ 38.6 µM) | 31.3 (≈ 77.5 µM) | 
O=S(=O)(Nc1cc(C(F)(F)F)cc(C(F)(F)F)c1)c1cc(Cl)cc(Cl)c1 |  | 1 (≈ 2.28 µM) | 0.5 (≈ 1.14 µM) | 
Nc1ccc(S(=O)(=O)Nc2ccccc2)cc1 | inactive |  |  | 
COc1ccc(NS(=O)(=O)c2ccc(N)cc2)cc1 | inactive |  |  | 
O=S(=O)(Nc1cc(F)ccc1F)c1cc(C(F)(F)F)cc(C(F)(F)F)c1 |  | 62.5 (≈ 154 µM) | 15.6 (≈ 38.5 µM) | 
Cc1cc(C)cc(NS(=O)(=O)c2ccc(NS(C)(=O)=O)cc2)c1 | inactive |  |  | 
Nc1ccc(NS(=O)(=O)c2cc(C(F)(F)F)cc(C(F)(F)F)c2)cc1 |  | > 250 | > 250 | 
Nc1ccc(S(=O)(=O)Nc2ccc(I)cc2)cc1 | inactive |  |  | 
